Usually logD stands for the decadic logarithm of the distribution of all forms, ionised or not, between an organic phase and buffer at a given pH. Higher therefore signals higher lipophilicity.

Residue numbers refer to the chain shown, from its start. Active and inactive are the calls of the source. The calls are words filed in the database; no cut-off is given here.

The test system of data set [1] is Mus musculus. Kind of data set: Antiamnesic activity against in contextual fear conditioning B6SJL mouse modle assessed as reversal of scopolamine-induced episodic memory deficit in at 30 mg/kg. The format is functional, organism-based. More on the design: dose 30 mg/kg. An outline of the steps:
(§1)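 Contextual fear conditioning model of episodic memory in B6SJL mice; scopolamine-induced deficit; test agents given at 3, 10 and 30 mpk; read-out is reversal of the scopolamine deficit.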

Data set [2] has as its target T1, Muscarinic acetylcholine receptor M1 (Homo sapiens) (UniProt P11229).
T1 sequence (whole entry): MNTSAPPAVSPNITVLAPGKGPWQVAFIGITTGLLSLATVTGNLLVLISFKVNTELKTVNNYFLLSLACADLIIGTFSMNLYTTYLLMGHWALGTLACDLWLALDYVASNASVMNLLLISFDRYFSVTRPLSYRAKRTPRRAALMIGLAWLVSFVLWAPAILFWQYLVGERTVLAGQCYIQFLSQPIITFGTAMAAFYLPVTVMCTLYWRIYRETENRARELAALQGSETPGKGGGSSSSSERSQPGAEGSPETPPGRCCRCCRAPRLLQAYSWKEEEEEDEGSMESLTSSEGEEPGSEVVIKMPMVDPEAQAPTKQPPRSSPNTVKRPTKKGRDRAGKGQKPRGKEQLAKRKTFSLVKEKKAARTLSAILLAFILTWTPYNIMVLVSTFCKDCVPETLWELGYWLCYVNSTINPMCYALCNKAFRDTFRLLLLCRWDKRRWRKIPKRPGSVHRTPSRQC
Kind of data set: Positive allosteric modulation at human muscarinic M1 receptor expressing CHO cells assessed as potentiation of acetylcholine-induced calcium mobilization by FLIPR assay. The format is functional, cell-based. An outline of the steps:
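CHO cells expressing human M1 receptor. Inflection point determined in the presence of an EC20 concentration of acetylcholine. Mean of at least two experiments; interassay variability ±30%.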

Data set [3] can be described thus: Distribution coefficient, log D of the compound. The format is physicochemical. The settings on record: octanol/water.
Data set [4] concerns Mus musculus. As to the kind of experiment: Antiamnesic activity against in contextual fear conditioning B6SJL mouse modle assessed as reversal of scopolamine-induced episodic memory deficit in at 10 mg/kg. The class given is functional, organism-based. Also noted: dose 10 mg/kg. An outline of the steps: as §1
Data set [5] in a line: Plasma protein binding in rat. The format is ADME, cell-free. The settings on record: read-out: PPB (converted).
A short description of data set [6]: Ratio of drug uptake in CSF to fraction unbound in plasma in wild type CF-1 mouse after 30 mins. The settings on record: 0.5 h. The class given is ADME, cell-free. An outline of the steps: (§2)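 CF-1 mice, wild type and P-gp knockout, were treated with the compound. Plasma and CSF were collected 30 minutes after treatment. The value is the CSF concentration divided by the unbound plasma concentration (CSF/U plasma ratio), reported separately for each genotype.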

In data set [7] the target is T1, Muscarinic acetylcholine receptor M1 (Homo sapiens). As to the kind of experiment: Positive allosteric modulation at human muscarinic M1 receptor expressing CHO cells assessed as potentiation of acetylcholine-induced calcium mobilization at 0.1 to 1 uM by FLIPR assay. The class given is functional, cell-based. An outline of the steps:
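Human M1-expressing CHO cells; calcium mobilization read-out. Acetylcholine dose–response curves run with modulator at rising concentrations from 0.1 to 1 μM; fold potentiation taken from the leftward shift of the curve.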
(A change in cytosolic calcium serves as a functional read-out for many receptors and channels.)

A short description of data set [8]: Ratio of drug uptake in CSF to fraction unbound in plasma in P-gp knock out CF-1 mouse after 30 mins. The format is ADME, cell-free. As to conditions: 0.5 h. An outline of the steps: as §2
For data set [9], the system named is Mus musculus. Kind of data set: Antiamnesic activity against in contextual fear conditioning B6SJL mouse modle assessed as reversal of scopolamine-induced episodic memory deficit in at 3 mg/kg. The class given is functional, organism-based. More on the design: dose 3 mg/kg. In outline:
as §1

Data set [10] deals with Plasma. As to the kind of experiment: Plasma concentration in Sprague-Dawley rat at 10 mg/kg, po. The class given is ADME, organism-based. Also noted: dose 10 mg/kg, route oral. The settings on record: in vivo. In outline:
(§3)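 Sprague-Dawley rats dosed orally at 10 mg/kg in 0.5% methocel. Drug levels measured by bioanalysis of plasma, brain and CSF; brain/plasma ratio derived from these. Interanimal variability under 20%.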

The nature of data set [11]: Ratio of drug uptake in CSF to fraction unbound in plasma in rat. The format is ADME, cell-free. An outline of the steps:
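Sprague-Dawley rats, oral 10 mg/kg in 0.5% methocel. CSF level divided by unbound plasma level, with unbound plasma derived using rat plasma protein binding values.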

In data set [12] the test system is Plasma. Kind of data set: Plasma concentration in B6SJL mouse at 30 mg/kg. Also noted: dose 30 mg/kg. The settings on record: in vivo. The class given is ADME, organism-based. In outline: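 Plasma drug levels in B6SJL mice measured after 30 mpk dosing in the contextual fear conditioning study.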
Data set [13] is described as follows: Plasma protein binding in human. As to conditions: read-out: PPB (converted). The format is ADME, cell-free.
The subject of another data set is Brain. As to the kind of experiment: Drug uptake in Sprague-Dawley rat brain at 10 mg/kg, po. The class given is ADME, organism-based. Also noted: dose 10 mg/kg, route oral. The settings on record: in vivo, read-out: Drug uptake. An outline of the steps:
as §3

The target in data set [14] is T2, Muscarinic acetylcholine receptor M1 (Rattus norvegicus) (UniProt P08482).
T2 sequence (whole entry): T1 sequence (whole entry) with A5V, T254S, P309S, R320K, A337G, I413V
As to the kind of experiment: Positive allosteric modulation at rat muscarinic M1 receptor.

Data set [15] in a line: Ratio of drug uptake in brain to plasma in Sprague-Dawley rat at 10 mg/kg, po. The class given is ADME, organism-based. More on the design: dose 10 mg/kg, route oral. The settings on record: read-out: BPR. An outline of the steps: as §3
The nature of data set [16]: Drug uptake in Sprague-Dawley rat CSF at 10 mg/kg, po. The class given is ADME, organism-based, Cerebrospinal fluid. More on the design: dose 10 mg/kg, route oral. As to conditions: in vivo, read-out: Drug uptake. An outline of the steps: as §3

`Cc1ccc(C2CCN(Cc3cc(C(=O)O)c(=O)n4ccccc34)CC2)cc1`: the outcome in the data set on Mus musculus [1], with Mus musculus [4] and with Mus musculus [9] was inactive. Further, the results for the IP in [2] and in data set [14] were 1.7 µM and 760 nM, respectively. Moreover, in data set [3], the log distribution coefficient (logD) was 2.97. Also, the fraction unbound is 0.11 in [5] and 0.09 in data set [13]. Further, the figures for the Ratio in [6], in [8] and in data set [11] were 0.37, 0.42 and 0.7, respectively. Further, the outcome in [7] was Active. Also, the concentration is 0.915 µM with Plasma [10], 31 µM in the data set with Plasma [12], 5.78 µM in the data set with Brain and 0.028 µM in [16]. The Kp in data set [15] worked out at 6.
